Test [1] has as its target C-X-C chemokine receptor type 4 (Homo sapiens) (UniProt P61073). Briefly: Displacement of biotinylated TN14003 from CXCR4 CXCL12 binding domain in human MDA-MB-231 cells preincubated for 10 mins followed by biotinylated TN14003 addition measured after 30 mins using streptavidin-conjugated rhodamine by fluorescence microscopic analysis. The class given is cell-based. In outline: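 MDA-MB-231 cells, 2 × 10^4 per well, seeded 2 days prior. Compound at 1, 10, 100 or 1000 nM for 10 min at room temperature, then fixed in 4% ice-cold paraformaldehyde and rehydrated in PBS. Then 0.05 μg/mL biotinylated TN14003 for 30 min at RT, PBS washes, streptavidin-rhodamine (1:150) for 30 min at RT. Fluorescence microscopy. EC = lowest concentration giving significant fluorescence reduction vs control; semi-quantitative.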

The subject of a further test is Mus musculus. In words: Antiinflammatory activity against carrageenan-induced paw edema in C57BL/6J mouse assessed as inhibition of edema volume at 300 ug/kg, ip daily administered 30 mins post carrageenan-challenge measured post 2 hrs of last injection. The class given is functional. Put shortly: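 Acute paw inflammation in female C57BL/6J mice: 50 μL λ-carrageenan (1% w/v in saline) injected s.c. into one hind paw, saline into the contralateral paw. Dosing i.p. daily from 30 min after challenge, in 10% DMSO / 90% of 45% (2-hydroxypropyl)-β-cyclodextrin in PBS; vehicle controls. Sacrifice at 74 h post-challenge, 2 h after last dose. Paw thickness by caliper; edema = injected minus contralateral. Suppression % vs vehicle group; 5 mice/group.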

The test system of another test is MDA-MB-231. Briefly: Inhibition of […]-induced invasion of human MDA-MB-231 cells at 100 nM after 22 hrs by hematoxylin/eosin-staining based matrigel assay. The test is classed as functional. Particulars: MDA-MB-231, 22 h. Put shortly: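 Invasion chambers with Matrigel-coated 8 μm pore support. MDA-MB-231 cells treated with compound at 100 nM before seeding in the top chamber; CXCL12α at 200 ng/mL in the bottom chamber as chemoattractant. Incubation 22 h, humidified. Non-invading cells swabbed off; invaded cells fixed in methanol and H&E-stained, then counted to give percent invasion.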

Chain of C-X-C chemokine receptor type 4 (Homo sapiens) (P61073 whole entry, the tested form may be a part): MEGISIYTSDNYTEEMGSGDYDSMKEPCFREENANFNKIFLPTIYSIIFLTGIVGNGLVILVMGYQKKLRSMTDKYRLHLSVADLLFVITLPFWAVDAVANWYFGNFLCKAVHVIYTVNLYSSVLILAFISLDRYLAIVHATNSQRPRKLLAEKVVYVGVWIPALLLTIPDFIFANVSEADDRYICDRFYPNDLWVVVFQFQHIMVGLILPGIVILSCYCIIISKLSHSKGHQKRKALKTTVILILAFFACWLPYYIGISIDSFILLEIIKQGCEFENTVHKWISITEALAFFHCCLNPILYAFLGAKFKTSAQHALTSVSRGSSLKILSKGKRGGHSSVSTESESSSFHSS

For the compound `CN(Cc1ccncc1)Cc1ccc(CN(C)Cc2ccncc2)cc1`, in test [1], the EC is greater than 1000 nM.
Consider `CN(Cc1ccc(CN(C)Cc2ccccn2)cc1)Cc1ccccn1`, for which, in test [1], the EC was greater than 1000 nM.
In the case of `N=C(N)NCCC[C@@H]1NC(=O)[C@H](Cc2ccc(O)cc2)NC(=O)[C@H]2CCCN2C(=O)[C@@H](CCCCN)NC(=O)[C@@H](CCCCN)NC(=O)[C@H](CCCNC(=N)N)NC(=O)[C@H](Cc2ccc(O)cc2)NC(=O)[C@H](NC(=O)[C@@H](Cc2ccc3ccccc3c2)NC(=O)[C@H](CCCNC(=N)N)NC(=O)[C@@H](CCCNC(=N)N)NC(=O)c2ccc(F)cc2)CSSC[C@H](C(=O)N[C@H](CCCNC(=N)N)C(N)=O)NC(=O)[C@@H](CCCNC(N)=O)NC1=O` (stereo in doubt), in the test on Mus musculus, the inhibition in vivo at 0.3 mg/kg was determined as 48%.
In test [1], `CCN(Cc1ccccc1)Cc1ccc(CN(CC)Cc2ccccc2)cc1` came in with an EC of 1000 nM.
In turn, `COc1cccc(CN(C)Cc2ccc(CN(C)Cc3cccc(OC)c3)cc2)c1` registered an inhibition at 0.1 µM in the test on MDA-MB-231 of less than 50%. In test [1], this compound returned an EC of 10 nM.
The corresponding values for `c1cc(CN2CCCCC2)ccc1CN1CCCCC1` are less than 50% and 10 nM.
`CN(Cc1ccc(CN(C)Cc2ccccc2Cl)cc1)Cc1ccccc1Cl` returned an EC in test [1] greater than 1000 nM.
Turning to `CN(Cc1ccc(F)cc1)Cc1ccc(CN(C)Cc2ccc(F)cc2)cc1`, the EC in test [1] is greater than 1000 nM.
The compound `CN(Cc1ccc(CN(C)Cc2cccc(Cl)c2)cc1)Cc1cccc(Cl)c1` yielded an EC in test [1] of 1000 nM.
Still for that read-out and setting: with `c1ccc(CN(Cc2ccc(CN(Cc3ccccc3)CC3CC3)cc2)CC2CC2)cc1` the figure was 1000 nM.
As for `c1cc(CN2CCCNCCNCCCNCC2)ccc1CN1CCCNCCNCCCNCC1` [PLERIXAFOR], at 0.1 µM the inhibition in the test on MDA-MB-231 was 62%. For the same compound, the EC in test [1] was 1000 nM.
In test [1], `c1cc(CN2CCCC2)ccc1CN1CCCC1` came in with an EC of 1000 nM.
In test [1], `CN(Cc1ccc(CN(C)c2ccccc2)cc1)c1ccccc1` gave an EC of 1000 nM.
Still for that read-out and setting: then `c1cc(CN2CCOCC2)ccc1CN1CCOCC1`, with greater than 1000 nM; and `CN(Cc1ccc(CN(C)Cc2cccnc2)cc1)Cc1cccnc1`, with greater than 1000 nM.
The same measure, in the same setting: then `CN(Cc1ccc(CN(C)Cc2cccc(F)c2)cc1)Cc1cccc(F)c1`, with greater than 1000 nM; and `CN(Cc1ccc(CN(C)Cc2ccccc2F)cc1)Cc1ccccc1F`, with greater than 1000 nM.
For `CN(Cc1ccc(CN(C)c2ccc(F)cc2)cc1)c1ccc(F)cc1`, the inhibition at 0.1 µM in the test with MDA-MB-231 came out at 66.4%. The compound also gave an EC in test [1] of 100 nM.

As usually defined, the inhibition in vivo is the relative decrease from the control value, in per cent. Usually inhibition stands for the relative decrease from the control value, in per cent. A lower inhibition goes with a response near the control.

(Values after ChEMBL document CHEMBL3826889, “Symmetrical bis-tertiary amines as novel CXCR4 inhibitors” (2016).)
